From PubChem
GRK2 inh = inhibitors of human GRK2 displacing RNA aptamer; P25098; 330,000 tested, 0.59% active; bead flow cytometry, FAM-aptamer displacement from GRK2; inhibition of aptamer binding, % at 10 µM; AID 488847;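 active = inhibition of aptamer binding above 40%, roughly 3 SD of noise, on plates passing a quality check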;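 also: median bead fluorescence of bound FAM aptamer so fluorescent compounds give negative values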
proCasp3 act = procaspase-3 (human) activation; P42574; recombinant procaspase-3 D3A, Ac-DEVD-pNA absorbance 405 nm; activation, % at 8.5 µM; 330,000 tested, 0.11% active;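 active = activation above the mean of all tested compounds plus 3 SD, cut at about 21% in these data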;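 also: 0% = DMSO alone and 100% = DMSO wells spiked with extra 5 µM PC-3 D3A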
Target sequence (P42574 whole entry D9A/D28A/D175A): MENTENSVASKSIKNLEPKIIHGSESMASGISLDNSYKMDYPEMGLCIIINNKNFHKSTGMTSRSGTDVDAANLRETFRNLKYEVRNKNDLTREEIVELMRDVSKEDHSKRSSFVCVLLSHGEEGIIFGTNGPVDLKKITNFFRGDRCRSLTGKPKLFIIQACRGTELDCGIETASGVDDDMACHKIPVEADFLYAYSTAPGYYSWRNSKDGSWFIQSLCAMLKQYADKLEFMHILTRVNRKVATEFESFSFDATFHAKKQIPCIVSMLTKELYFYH
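material = Procaspase-3 D3A mutant | probe or stimulus = Ac-DEVD-pNA | compound = single dose, 8.5 µM nominal compound, 0.8% DMSO | timing = 1 h preincubation, 2 h reaction | measured by = 405 nm absorbance of p-nitroaniline, reads at 0 and 120 min | benchmarks = DMSO-only low control, 5 µM PC-3 D3A high control | repeats = singlicate, each compound tested once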
GASC-1 inh = inhibitors of human GASC-1 (JMJD2C) demethylase | Q9H3R0 | GST-JMJD2C(1-420) H3K9me3 demethylation, DELFIA europium | inhibition, % at 2.35 µM | 330,000 tested, 0.069% active | AID 2099;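 active = more than half of a compound's replicate wells show inhibition beyond 50%, single wells judged on their own value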;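 also: signal counts dimethyl H3K9 product captured on neutravidin plate; 0% = median of DMSO wells and 100% = 0.3 times that DMSO median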
proCasp7 act = activates human procaspase-7, counter-screen for procaspase-3 activators | activation, % at 8.5 µM | P55210 | recombinant procaspase-7, Ac-DEVD-pNA absorbance 405 nm; D23A/D198A/D206A triple mutant, cannot self-cleave; scale: DMSO 0, 5 µM enzyme 100 | 330,000 tested, 0.093% active | AID 463210;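 active = percent activation above the screen-wide mean plus 3 SD, cut at about 25% in these data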
Target sequence (P55210 whole entry D23A/D198A/D206A): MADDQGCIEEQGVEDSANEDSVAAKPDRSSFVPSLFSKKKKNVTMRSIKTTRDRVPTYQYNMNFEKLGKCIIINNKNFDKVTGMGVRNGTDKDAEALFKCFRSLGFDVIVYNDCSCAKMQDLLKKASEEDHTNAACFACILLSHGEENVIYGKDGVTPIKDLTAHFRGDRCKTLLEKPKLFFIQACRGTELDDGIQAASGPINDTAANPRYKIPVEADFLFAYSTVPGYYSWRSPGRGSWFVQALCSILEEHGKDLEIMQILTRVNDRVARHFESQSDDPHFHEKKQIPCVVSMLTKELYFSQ
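Assay system: Uncleavable procaspase-7 mutant enzyme / Input: 2 µM procaspase-7 mutant as dispensed / Dosing: single nominal 8.5 µM compound dose, 0.8% DMSO final / Timing: 1 h enzyme–compound preincubation and 2 h substrate reaction, both 25 °C / Detection: p-Nitroaniline absorbance at 405 nm, read at 0 and 120 min / Replication: singlicate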
VLA-4 inh = inhibition in a human VLA-4 binding assay. P13612. VLA-4 expressing cells, ligand binding flow cytometry. inhibition, % (about 7 µM as worked out from the volumes in the protocol). 330,000 tested, 0.2% active. AID 2557; in the data active = inhibition above about 50%
Hep lipid drop = modulators of hepatic lipid droplet formation; AML12 mouse hepatocytes, oleate lipid droplets, BODIPY imaging; inhibition, % at 6.5 µM; 240,000 tested, 0.4% active;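 active = lipid droplet intensity inhibited by at least 50%, with more than 500 cells counted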
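Test system: AML12 hepatocytes (mouse); reagent: oleate loading, 100 µM; dosing: one dose, 6.5 µM compound; incubation: overnight exposure; signal: fluorescence imaging, 20x objective, two fields per well; read-out basis: % inhibition of corrected integrated BODIPY droplet signal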
GRK2 CP1 = human GRK2 inhibition confirmation, cherry pick 1; shares compounds with GRK2 inh; bead-bound GRK2, FAM-aptamer displacement, flow cytometry; aptamer displacement, % at 10 µM; 2,000 tested, 4% active;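 active = aptamer displacement above 40%, near three times the noise of non-fluorescent compounds, on plates passing quality checks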;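 also: negative values mostly reflect intrinsic compound fluorescence rather than true enhancement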
Aptamer quench SP = counter-screen for GRK2 aptamer inhibitors: fluorescent aptamer quenchers | shares compounds with GRK2 inh | Carboxyfluorescein RNA aptamer on beads, flow cytometry quenching; hits give low values | fluorescence response (% of DMSO), % at 10 µM | 2,000 tested, under 10 active | AID 504580;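 active = compounds that quench the bead-bound fluorescent RNA probe, cutting fluorescence to under half of the solvent control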;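 also: counterscreen run without GRK2 so only probe quenching by compound is measured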
GRK2 CP2 = human GRK2 inhibition confirmation, cherry pick 2; shares compounds with GRK2 inh; bead-bound GRK2, FAM-aptamer displacement, flow cytometry; inhibition of aptamer binding, % at 10 µM; 360 tested, under 10 active; AID 504782;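 active = inhibition of aptamer binding above 40%, about triple the noise seen with nonglowing compounds, on plates passing quality control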;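 also: negative values mostly come from compounds that fluoresce themselves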
FAM quench SP = quenches fluorescent RNA aptamer, GRK2 hit artifact; shares compounds with GRK2 inh; carboxyfluorescein RNA aptamer beads, flow cytometry quenching; hits give low values; fluorescence response vs DMSO, % at 10 µM; 360 tested, under 10 active; AID 588494;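 active = response vs DMSO under 50%, meaning signal dropped by over half, treated as fluorescence quencher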;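 also: labelled aptamer on streptavidin beads without GRK2 as a quench counter-screen; 100% = bead fluorescence of DMSO wells and lower means quenching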
Numbers without * were called inactive; i = inactive; nt = no result given. An excerpt weighted towards active compounds, which were near 1.3% of everything screened.

SMILES	GRK2 inh	proCasp3 act	GASC-1 inh	proCasp7 act	VLA-4 inh	Hep lipid drop	GRK2 CP1	Aptamer quench SP	others
CC(C)(C)c1cc(C(=S)N2CCCC2)cc(C(C)(C)C)c1O	2	nt	1	nt	5	1	nt	nt
COc1ccc(/C(C)=N/Nc2ccc(C(=O)O)cc2)cc1OC	4	-6	24	0	0	5	nt	nt
O=C(O)c1cccc2c1/C(=N/Nc1ccc([N+](=O)[O-])cc1[N+](=O)[O-])c1ccccc1-2	0	6	5	2	1	nt	nt	nt
C/C(=N/Nc1ccc([N+](=O)[O-])cc1)c1c[nH]c2ccccc12	1	nt	-12	nt	i	13	nt	nt
COc1ccc(NC2CCCN(C(=O)COc3ccc(Cl)cc3C)C2)cc1OC (stereo unspecified)	3	-14	1	-34	-7	-24	nt	nt
O=C(O)c1cc(=O)[nH]c2c(Cl)cccc12	0	-2	-5	-3	3	11	nt	nt
C#CCOCCOCCOCCNc1nc(N2CCOCC2)nc(N2CCN(C(=O)[C@H](CO)n3cc([C@@H](N)C(C)C)nn3)CC2)n1	74*	0	18	2	8	nt	nt	nt	GRK2 CP2=-19;FAM quench SP=100
Cc1ccc2nc(SCC(=O)Nc3cccc(F)c3)nc(=O)n2c1	100*	5	-5	1	11	nt	1	99
CN(C)C(=O)c1ccc(Cl)cc1[N+](=O)[O-]	0	0	5	6	1	7	nt	nt
CCOc1ccc(N=Nc2c(C)[nH]n(-c3ccccc3)c2=O)cc1	0	0	3	-5	6	48	nt	nt
O=C(NCc1ccc(F)cc1)C1CCCN(S(=O)(=O)c2ccc(-n3cnnn3)cc2)C1 (stereo unspecified)	2	2	7	4	-4	-1	3	99
CCOC(=O)c1ccc(N2C(=O)CC(N(C)CCc3ccc(OC)c(OC)c3)C2=O)cc1 (stereo unspecified)	0	-18	14	-15	-5	-3	nt	nt
CCOC(=O)c1c(NC(=O)CSc2nc3ccccc3c(=O)n2-c2ccc(F)cc2)sc(C(C)=O)c1C	73*	10	9	7	-2	17	-3	103
CCc1ccc(CCC(=O)Nc2ccc(OC)cc2)o1	4	3	4	0	8	2	nt	nt
O=c1[nH]c2ccccc2nc1/C=C/c1ccc(O)cc1	nt	nt	9	nt	nt	-16	nt	nt
N#CC1(NC(=O)CSc2nnc(-c3ccccc3F)n2N)CCCCC1	2	-2	3	-3	2	nt	nt	nt
COc1cc(Cl)c([C@@H]2C[C@H]3CN(c4ccccc4)C(=O)[C@]34CCCN24)cc1OC	70*	3	-11	4	5	-7	0	97
COc1cc(/C=C2\C(=N)N3N=C(S(C)(=O)=O)SC3=NC2=O)ccc1OS(=O)(=O)c1ccc(C)cc1	4	-1	6	10	10	8	nt	nt
O=C(NC1CCCc2ccccc21)C1CCN(c2nnc(-n3cccc3)s2)CC1 (stereo unspecified)	0	5	0	0	8	-1	-3	98
Cc1ccccc1CNS(=O)(=O)c1ccc2c(c1)C(C)(C)C(=O)N2C	3	-2	-5	12	18	-5	nt	nt
CC(C)C(C)NC(=O)CSc1ccc(S(=O)(=O)N2CCOCC2)cn1 (stereo unspecified)	61*	8	nt	3	7	nt	0	100
O=C(Cn1c(=O)oc2cc(S(=O)(=O)N3CCCCCC3)ccc21)NC1CCCCCCC1	0	1	6	-2	-7	nt	nt	nt
O=C(COc1ccccc1)Nc1ccc2c(c1)C(=O)N(CC1CCCO1)C2=O (stereo unspecified)	1	1	-4	4	-5	5	nt	nt
Cc1[nH]c(=O)[nH]c(=O)c1S(=O)(=O)Nc1ccc(F)c(Cl)c1	47*	nt	5	nt	1	-6	-3	125
Cc1ccc(C)c(NC(=O)CN(C)C(=O)c2cc3c(s2)CCCCC3)c1	0	-3	5	7	-12	nt	nt	nt
SMILES	GRK2 inh	proCasp3 act	GASC-1 inh	proCasp7 act	VLA-4 inh	Hep lipid drop	GRK2 CP1	Aptamer quench SP	others
O=C(O)c1c2c(nc3ccc(F)cc13)CCC2	72*	8	8	9	20	2	-2	98
CC1Nc2nc(N(C)C)[nH]c(=O)c2NC1C (stereo unspecified)	15	-13	-14	0	5	-2	1	104
CCC(CO)Nc1ccc(-c2n[nH]c(=O)c3ccccc23)cc1[N+](=O)[O-] (stereo unspecified)	60*	-5	3	-1	8	-1	nt	nt	GRK2 CP2=-3;FAM quench SP=105
CCOc1ccc(S(=O)(=O)NCCC(=O)NCCc2ccc(OCC)c(OCC)c2)cc1	0	2	-8	8	-8	nt	nt	nt
C=CCN(c1ccccc1)S(=O)(=O)c1cccc(C(=O)OCC(=O)NCCOC)c1	2	-6	-13	-5	11	30	nt	nt
CCN(CC(=O)NCc1ccc(Cl)cc1)C(=O)c1cccc(S(=O)(=O)Nc2ccc(OC)cc2)c1	1	-6	-9	4	0	nt	nt	nt
CC(C)C(c1nnnn1C(C)(C)C)N1CCOCC1 (stereo unspecified)	47*	4	-6	-5	1	4	-4	96
O=C(CCCCC(=O)NCc1cccs1)NCc1cccs1	1	2	-1	0	6	-28	nt	nt
Cc1ccc(S(=O)(=O)Oc2cccc(N3C(=O)C4CC=CCC4C3=O)c2)cc1 (stereo unspecified)	71*	6	-6	3	12	nt	1	100
O=C1CCC[C@@H]2Cc3[nH]c4c(Cl)ccc(Cl)c4c3[C@@H]3CCN1[C@H]23	0	-1	-7	0	22	-25	nt	nt
COCCN(C(=O)CSc1nnc(-c2ccc(C(C)(C)C)cc2)n1N)c1c(N)n(CC(C)C)c(=O)[nH]c1=O	0	-3	-10	-8	-4	nt	nt	nt
COc1ccc(CNC(=O)COC(=O)c2ccc(C)c(S(=O)(=O)N3CCOCC3)c2)cc1	1	9	0	-3	2	nt	nt	nt
